Source: ChEMBL document CHEMBL1649547, “Telavancin disrupts the functional integrity of the bacterial membrane through targeted interaction with the cell wall precursor lipid II” (Antimicrob Agents Chemother, 2009)
In brackets after ≈: the same amount, converted by molar mass. Activity calls are given as the source filed them. The rule behind the calls is not given here.

Assays:
Staphylococcus aureus [1] = test: Antibacterial activity against daptomycin-nonsusceptible Staphylococcus aureus MED2034; assay type: functional
How it was run: (§1)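 MIC determined with commercially manufactured dry-form panels; the organisms were grown in cation-adjusted Mueller-Hinton II broth.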

Staphylococcus aureus [2] = test: Antibacterial activity against Staphylococcus aureus grown in MHB medium assessed as induction of bacterial membrane depolarization at 2 to 32 ug/ml by flow cytometry; assay type: functional, organism-based
How it was run: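 MHB-grown S. aureus either kept in MHB or washed and resuspended in cation-containing PBS, then equilibrated 10 min at 37°C before telavancin 2–32 µg/ml. Time course of depolarization measured by DiOC2(3) flow cytometry (final 30 µM, 5 min stain, red/green ratio). Three independent experiments.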

Staphylococcus aureus [3] = test: Antibacterial activity against Staphylococcus aureus; assay type: functional; how it was run: as §1
Staphylococcus aureus [4] = test: Antibacterial activity against Staphylococcus aureus assessed as induction of bacterial membrane depolarization at 8 ug/ml by flow cytometry; assay type: functional
How it was run: (§2)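 Membrane potential was measured with DiOC2(3) flow cytometry. Early-exponential cultures (A625 = 0.3) in cation-adjusted MHB were diluted to 106 CFU/ml and dosed in 5-ml aliquots at 37°C with shaking. Samples were stained 5 min with 30 µM DiOC2(3) (final). 5,000 events per sample were collected. The red/green fluorescence ratio was gated against a CCCP-depolarized population. The endpoint was 90 min unless noted.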

Staphylococcus aureus [5] = test: Antibacterial activity against Staphylococcus aureus assessed as induction of bacterial cell lysis at 8 to 32 ug/ml by turbidity assay; assay type: functional, organism-based
How it was run: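 S. aureus ATCC 33591 was grown in cation-adjusted MHB to early exponential phase (A625 = 0.3). 5-ml aliquots received compound at the final concentration and were incubated in a shaking 37°C water bath. Lysis was followed by turbidity. Cells were also imaged by microscopy at 0, 2 and 6 h, scoring at least 30 cells per condition. Lysostaphin served as the lysis control. Means ± SD of three independent experiments.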

Staphylococcus aureus [6] = test: Antibacterial activity against Staphylococcus aureus assessed as induction of bacterial membrane depolarization by flow cytometry; assay type: functional, organism-based
How it was run: (§3)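 S. aureus ATCC 29213 grown in MHB at 37°C to A625 = 0.3, diluted to 10^6 CFU/ml in MHB. Compound added to 5 ml aliquots, shaking water bath at 37°C, usually 90 min endpoint. Samples mixed 1:1 with DiOC2(3) (final 30 µM) and stained 5 min. Flow cytometry of 5,000 events, red/green ratio; depolarized gate set from CCCP. IC50 from four-parameter sigmoidal fit.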

Staphylococcus aureus [7] = test: Antibacterial activity against vancomycin-intermediate Staphylococcus aureus ATCC 700699; assay type: functional; how it was run: as §1
Staphylococcus aureus [8] = test: Inhibition of bacterial cell wall precursor lipid 2 synthesis in Staphylococcus aureus assessed as induction of membrane depolarization at 32 ug/ml by flow cytometry in presence of bacitracin; assay type: functional; parameters: scale not given: the % may be the effect or the level left
How it was run: (§4)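 Cells then exposed to telavancin 32 µg/ml for 15 min (nisin 2 µg/ml, 5 min). DiOC2(3) flow cytometry. Percent depolarization expressed relative to samples without pretreatment.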

Staphylococcus aureus [9] = test: Antibacterial activity against Staphylococcus aureus in presence of 0.5 mM D-Ala-D-Ala; assay type: functional
Staphylococcus aureus [10] = test: Antibacterial activity against Staphylococcus aureus assessed as induction of bacterial cell lysis at 8 to 32 ug/ml by spectrophotometry; assay type: functional, organism-based
How it was run: (§5)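 S. aureus ATCC 33591 grown in MHB to early exponential phase (A625 = 0.3). 5 ml aliquots treated at final concentration, shaking water bath at 37°C. Turbidity read by spectrophotometer. Lysis also scored by microscopy: intact cells dark, lysed cells transparent; imaged at 0, 2 and 6 h, at least 30 cells per condition. Lysostaphin as lysis control. Three independent experiments.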

Staphylococcus aureus [11] = test: Antibacterial activity against Staphylococcus aureus assessed as induction of bacterial membrane depolarization at 32 ug/ml by flow cytometry in presence of 0.5 mM D-Ala-D-Ala; assay type: functional
How it was run: (§6)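 S. aureus at 10^6 CFU/ml in MHB at 37°C. dKAA tripeptide (0.05, 0.5 or 5 mM) added before telavancin (8 or 32 µg/ml), 60 min reading. DiOC2(3) staining (final 30 µM, 5 min), flow cytometry of 5,000 events, red/green fluorescence ratio; depolarized gate defined with CCCP-treated cells.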

Cell membrane = test: Binding affinity to cell membrane of Staphylococcus aureus grown in MHB medium at 8 ug/ml by scintillation counting relative to control
How it was run: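 S. aureus at 10^8 CFU/ml in MHB or PBS at 37°C, exposed to [14C]telavancin 8 µg/ml over 2 h. At each time point, cells collected on 0.2-µm filter plate, dried overnight at 37°C, and scintillation counted. Three independent experiments.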

Staphylococcus aureus [12] = test: Antibacterial activity against Staphylococcus aureus in presence of 5 mM D-Ala-D-Ala; assay type: functional
Staphylococcus aureus [13] = test: Antibacterial activity against Staphylococcus aureus assessed as induction of bacterial membrane depolarization at 32 ug/ml by flow cytometry; assay type: functional; how it was run: as §3
Staphylococcus aureus [14] = test: Antibacterial activity against Staphylococcus aureus in presence of 0.05 mM D-Ala-D-Ala; assay type: functional
Staphylococcus aureus [15] = test: Antibacterial activity against Staphylococcus aureus assessed as induction of bacterial membrane depolarization at 8 ug/ml by flow cytometry in presence of 0.05 mM D-Ala-D-Ala; assay type: functional; how it was run: as §6
Staphylococcus aureus [16] = test: Antibacterial activity against heterogeneous vancomycin-intermediate Staphylococcus aureus ATCC 700698 assessed as induction of bacterial membrane depolarization at 32 ug/ml by flow cytometry; assay type: functional
How it was run: (§7)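 Strains with resistance phenotypes tested in the DiOC2(3) flow-cytometric depolarization assay. Cells at 10^6 CFU/ml in MHB at 37°C, dye final 30 µM, 5 min stain, 5,000 events, red/green ratio. Percent depolarization followed over time.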

Staphylococcus aureus [17] = test: Antibacterial activity against Staphylococcus aureus assessed as induction of bacterial membrane depolarization at 32 ug/ml by flow cytometry in presence of 5 mM D-Ala-D-Ala; assay type: functional; how it was run: as §6
Staphylococcus aureus [18] = test: Antibacterial activity against Staphylococcus aureus assessed as induction of bacterial membrane depolarization at 8 ug/ml by flow cytometry in presence of 5 mM D-Ala-D-Ala; assay type: functional; how it was run: as §6
Staphylococcus aureus [19] = test: Antibacterial activity against Staphylococcus aureus assessed as bacterial count at 8 to 32 ug/ml by turbidity assay; assay type: functional; how it was run: as §5
Staphylococcus aureus [20] = test: Inhibition of bacterial cell wall precursor lipid 2 synthesis in Staphylococcus aureus assessed as induction of membrane depolarization at 32 ug/ml by flow cytometry in presence of fosfomycin; assay type: functional; parameters: scale not given: the % may be the effect or the level left; how it was run: as §4
Staphylococcus aureus [21] = test: Antibacterial activity against Staphylococcus aureus assessed as change in cellular membrane integrity at 8 to 32 ug/ml up to 6 hrs by spectrophotometry; assay type: functional, organism-based; how it was run: as §5
Staphylococcus aureus [22] = test: Antibacterial activity against daptomycin-nonsusceptible Staphylococcus aureus MED2034 assessed as induction of bacterial membrane depolarization at 32 ug/ml by flow cytometry; assay type: functional; how it was run: as §2
Staphylococcus aureus [23] = test: Antibacterial activity against methicillin-resistant Staphylococcus aureus ATCC 33591; assay type: functional; how it was run: as §1
Staphylococcus aureus [24] = test: Antibacterial activity against Staphylococcus aureus assessed as induction of bacterial membrane depolarization at 32 ug/ml by flow cytometry in presence of 0.05 mM D-Ala-D-Ala; assay type: functional; how it was run: as §6
Staphylococcus aureus [25] = test: Antibacterial activity against heterogeneous vancomycin-intermediate Staphylococcus aureus ATCC 700698; assay type: functional
Staphylococcus aureus [26] = test: Inhibition of bacterial cell wall precursor lipid 2 synthesis in Staphylococcus aureus assessed as induction of membrane depolarization at 32 ug/ml by flow cytometry in presence of D-cycloserine; assay type: functional; parameters: scale not given: the % may be the effect or the level left; how it was run: as §4
Staphylococcus aureus [27] = test: Antibacterial activity against Staphylococcus aureus assessed as induction of bacterial membrane depolarization at 8 ug/ml by flow cytometry in presence of 0.5 mM D-Ala-D-Ala; assay type: functional; how it was run: as §6
Staphylococcus aureus [28] = test: Antibacterial activity against vancomycin-intermediate Staphylococcus aureus ATCC 700699 assessed as induction of bacterial membrane depolarization at 32 ug/ml by flow cytometry; assay type: functional; how it was run: as §7

Compound: CCCCCCCCCC(=O)N[C@@H](Cc1c[nH]c2ccccc12)C(=O)N[C@H](CC(N)=O)C(=O)N[C@@H](CC(=O)O)C(=O)N[C@@H]1C(=O)NCC(=O)N[C@@H](CCCN)C(=O)N[C@@H](CC(=O)O)C(=O)N[C@H](C)C(=O)N[C@@H](CC(=O)O)C(=O)NCC(=O)N[C@H](CO)C(=O)N[C@@H]([C@H](C)CC(=O)O)C(=O)N[C@@H](CC(=O)c2ccccc2N)C(=O)O[C@@H]1C
- MIC (Staphylococcus aureus [1]): 4 µg/mL (≈ 2.47 µM)

Compound: CCCCCCCCCCO [DECANOL]
- Activity (Staphylococcus aureus [2]): Active
- MIC (Staphylococcus aureus [3]): 128 µg/mL (≈ 809 µM)

Compound: CCCCCCCCCCNCCN[C@@]1(C)C[C@H](O[C@H]2[C@H](Oc3c4cc5cc3Oc3ccc(cc3Cl)[C@H](O)[C@@H](NC(=O)O)C(=O)N[C@@H](CC(N)=O)C(=O)N[C@H]5C(=O)N[C@H]3C(=O)N[C@H](C(=O)N[C@H](C(=O)O)c5cc(O)c(CNCP(=O)(O)O)c(O)c5-c5cc3ccc5O)[C@H](O)c3ccc(c(Cl)c3)O4)O[C@H](CO)[C@@H](O)[C@@H]2O)O[C@@H](C)[C@H]1O
- MIC (Staphylococcus aureus [3]): 8 µg/mL (≈ 4.78 µM)
- Activity (Staphylococcus aureus [4]): 35%

Compound: CN[C@H](CC(C)C)C(=O)N[C@H]1C(=O)N[C@@H](CC(N)=O)C(=O)N[C@H]2C(=O)N[C@H]3C(=O)N[C@H](C(=O)N[C@H](C(=O)O)c4cc(O)cc(O)c4-c4cc3ccc4O)[C@H](O)c3ccc(c(Cl)c3)Oc3cc2cc(c3O[C@@H]2O[C@H](CO)[C@@H](O)[C@H](O)[C@H]2O[C@H]2C[C@](C)(N)[C@H](O)[C@H](C)O2)Oc2ccc(cc2Cl)[C@H]1O [VANCOMYCIN]
- Activity (Staphylococcus aureus [5]): inactive
- IC50 (Staphylococcus aureus [6]): > 96 µg/mL
- MIC (Staphylococcus aureus [7]): 8 µg/mL (≈ 5.52 µM)

Compound: CCCCCCCCCCNCCN[C@@]1(C)C[C@H](O[C@H]2[C@H](Oc3c4cc5cc3Oc3ccc(cc3Cl)[C@@H](O)[C@@H](NC(=O)[C@@H](CC(C)C)NC)C(=O)N[C@@H](CC(N)=O)C(=O)N[C@H]5C(=O)N[C@H]3C(=O)N[C@H](C(=O)N[C@H](C(=O)O)c5cc(O)c(CNCP(=O)(O)O)c(O)c5-c5cc3ccc5O)[C@H](O)c3ccc(c(Cl)c3)O4)O[C@H](CO)[C@@H](O)[C@@H]2O)O[C@@H](C)[C@H]1O [TELAVANCIN]
- Activity (Staphylococcus aureus [8]): 27%
- MIC (Staphylococcus aureus [9]): 1 µg/mL
- Activity (Staphylococcus aureus [10]): inactive
- Activity (Staphylococcus aureus [11]): 19%
- Activity (Staphylococcus aureus [6]): Dose-dependent effect
- IC50 (Staphylococcus aureus [6]): 3.6 µg/mL (≈ 2.05 µM)
- fold change (FC) (Cell membrane): 2.8
- Activity (Staphylococcus aureus [2]): Active
- MIC (Staphylococcus aureus [12]): 4 µg/mL
- Activity (Staphylococcus aureus [13]): 94%
- MIC (Staphylococcus aureus [14]): 0.5 µg/mL
- Activity (Staphylococcus aureus [15]): 33%
- Activity (Staphylococcus aureus [16]): 78%
- Activity (Staphylococcus aureus [17]): 14%
- Activity (Staphylococcus aureus [18]): 7%
- log10CFU/ml (Staphylococcus aureus [19]): 3
- Activity (Staphylococcus aureus [20]): 29%
- Activity (Staphylococcus aureus [21]): inactive
- MIC (Staphylococcus aureus [7]): 0.5 µg/mL (≈ 0.285 µM)
- MIC (Staphylococcus aureus [3]): 0.25 µg/mL (≈ 0.142 µM)
- Activity (Staphylococcus aureus [22]): 77%
- Activity (Staphylococcus aureus [4]): 49%
- MIC (Staphylococcus aureus [23]): ≤ 0.5 µg/mL
- Activity (Staphylococcus aureus [24]): 68%
- MIC (Staphylococcus aureus [25]): ≤ 0.5 µg/mL
- Activity (Staphylococcus aureus [26]): 38%
- Activity (Staphylococcus aureus [27]): 17%
- Activity (Staphylococcus aureus [28]): 61%
- MIC (Staphylococcus aureus [1]): ≤ 0.5 µg/mL
